Molecular target: OXE receptor (Homo sapiens, UniProt Q8TDS5)
Assay: Agonist activity: calcium mobilization in neutrophils by the compound itself
Assay type: cell-based
Summary of the method: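 Neutrophils were isolated by dextran sedimentation, Ficoll centrifugation and hypotonic lysis, then loaded with indo-1 AM. In PBS with Ca++ 1.8 mM and Mg++ 1 mM (final, added 5 min before), cells sat in a stirred cuvette at 37 °C. Fluorescence was read at excitation 331 nm and emission 410 nm. After a stable baseline, DMSO vehicle or test compound was added, and 2 min later 5-oxo-ETE (10 nM final). Digitonin (0.1% final) gave maximal fluorescence.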

OXE receptor, sequence (Q8TDS5 whole entry): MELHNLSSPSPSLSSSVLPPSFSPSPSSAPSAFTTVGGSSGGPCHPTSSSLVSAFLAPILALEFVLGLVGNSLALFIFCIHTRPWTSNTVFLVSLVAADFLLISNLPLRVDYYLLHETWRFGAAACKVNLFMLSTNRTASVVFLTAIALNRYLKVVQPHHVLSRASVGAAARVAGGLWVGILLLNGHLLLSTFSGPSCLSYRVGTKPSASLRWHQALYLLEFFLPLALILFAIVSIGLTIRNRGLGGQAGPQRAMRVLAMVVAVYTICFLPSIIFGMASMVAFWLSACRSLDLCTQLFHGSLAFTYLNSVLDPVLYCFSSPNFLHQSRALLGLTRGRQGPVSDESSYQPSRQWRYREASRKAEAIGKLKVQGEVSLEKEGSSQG

SMILES: CCCCCCc1nc2ccccc2cc1C(=O)CCCC(=O)O [quinoline derivative]
- Agonist activity (calcium mobilization by the compound itself): did not act as an agonist
